We go through two molecules from ChEMBL document CHEMBL3526095, “Characterization of the in vitro and in vivo metabolism and disposition and cytochrome P450 inhibition/induction profile of saxagliptin in human” (Drug Metab Dispos, 2012).

Assay type in all cases: ADME
The target in assay [1] is T1, Cytochrome P450 2B6 (Homo sapiens, UniProt P20813).
T1 sequence (P20813 whole entry): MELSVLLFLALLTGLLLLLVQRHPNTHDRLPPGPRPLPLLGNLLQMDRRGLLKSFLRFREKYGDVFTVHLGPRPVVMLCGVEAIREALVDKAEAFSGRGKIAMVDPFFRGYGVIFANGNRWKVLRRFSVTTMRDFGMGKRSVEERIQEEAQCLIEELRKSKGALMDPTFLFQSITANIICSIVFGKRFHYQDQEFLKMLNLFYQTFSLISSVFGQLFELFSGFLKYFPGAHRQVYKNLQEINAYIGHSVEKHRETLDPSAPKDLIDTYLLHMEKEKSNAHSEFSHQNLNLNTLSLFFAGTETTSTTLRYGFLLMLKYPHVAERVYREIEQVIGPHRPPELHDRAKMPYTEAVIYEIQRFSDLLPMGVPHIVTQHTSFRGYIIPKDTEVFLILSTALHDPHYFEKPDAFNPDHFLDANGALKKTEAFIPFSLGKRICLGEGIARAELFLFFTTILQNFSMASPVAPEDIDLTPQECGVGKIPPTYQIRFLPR
The assay is described as follows: Inhibition of CYP2B6 in human liver microsomes assessed as bupropion hydroxylation after 3 mins by LC-MS/MS analysis in presence of NADPH. In a few lines: (§1)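 Pooled HLM from 15 donors, probe substrate near its experimentally determined level, in 100 mM phosphate buffer pH 7.4 at 37°C. Saxagliptin tested at 0.1–50 µM, M2 at 0.1–200 µM. Direct inhibition: 3-min equilibration, then reaction started with 1 mM NADPH. Time-dependent inhibition: 15-min preincubation with or without NADPH, then substrate added.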

Assay [2] addresses T2, Cytochrome P450 2C8 (Homo sapiens, UniProt P10632).
T2 sequence (P10632 whole entry): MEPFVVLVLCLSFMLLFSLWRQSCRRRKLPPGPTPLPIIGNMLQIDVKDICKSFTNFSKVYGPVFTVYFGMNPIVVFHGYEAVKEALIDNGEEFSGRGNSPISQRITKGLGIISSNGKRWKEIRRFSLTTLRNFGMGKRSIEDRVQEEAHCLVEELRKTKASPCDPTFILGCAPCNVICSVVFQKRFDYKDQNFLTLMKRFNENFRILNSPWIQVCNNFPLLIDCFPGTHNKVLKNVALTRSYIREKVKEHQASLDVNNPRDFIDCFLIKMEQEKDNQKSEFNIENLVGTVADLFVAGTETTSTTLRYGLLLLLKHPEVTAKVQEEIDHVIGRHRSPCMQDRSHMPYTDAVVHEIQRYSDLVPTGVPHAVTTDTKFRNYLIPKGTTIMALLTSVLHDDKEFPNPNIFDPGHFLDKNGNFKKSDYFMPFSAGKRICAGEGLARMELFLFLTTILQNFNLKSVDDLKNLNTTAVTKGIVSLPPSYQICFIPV
Put plainly: Inhibition of CYP2C8 in human liver microsomes assessed as paclitaxel 6alpha-hydroxylation after 3 mins by LC-MS/MS analysis in presence of NADPH. The gist of the method:
as §1
Background: Microsomes from liver hold many membrane-bound enzymes, among them those of drug oxidation.

Assay [3] concerns the target T3, Cytochrome P450 2C9 (Homo sapiens, UniProt P11712). The assay is described as follows: Inhibition of CYP2C9 in human liver microsomes assessed as paclitaxel 6alpha-hydroxylation after 3 mins by LC-MS/MS analysis in presence of NADPH. The following applies: in the assay text read “tolbutamide hydroxylation” for “paclitaxel 6alpha-hydroxylation”. The gist of the method:
as §1

Assay [4] has as its target T4, Cytochrome P450 2C19 (Homo sapiens, UniProt P33261). The assay is described as follows: Inhibition of CYP2C19 in human liver microsomes assessed as (S)-mephenytoin 4'-hydroxylation after 3 mins by LC-MS/MS analysis. The gist of the method: as §1
The target in assay [5] is T5, Cytochrome P450 2D6 (Homo sapiens, UniProt P10635). The assay is described as follows: Inhibition of CYP2D6 in human liver microsomes assessed as bufuralol 1'-hydroxylation after 3 mins by LC-MS/MS analysis.
Assay [6] deals with T6, Cytochrome P450 2E1 (Homo sapiens, UniProt P05181). The assay is described as follows: Inhibition of CYP2E1 in human liver microsomes assessed as chlorzoxazone 6-hydroxylation after 3 mins by LC-MS/MS analysis in presence of NADPH.
In assay [7] the target is T1, Cytochrome P450 2B6. The assay is described as follows: Inhibition of CYP2B6 in human liver microsomes assessed as bupropion hydroxylation preincubated for 15 mins by LC-MS/MS analysis in presence of NADPH. The gist of the method:
as §1

The target in assay [8] is T2, Cytochrome P450 2C8. The assay is described as follows: Inhibition of CYP2C8 in human liver microsomes assessed as paclitaxel 6alpha-hydroxylation preincubated for 15 mins by LC-MS/MS analysis in presence of NADPH. The gist of the method: as §1
The target in assay [9] is T3, Cytochrome P450 2C9. The assay is described as follows: Inhibition of CYP2C9 in human liver microsomes assessed as paclitaxel 6alpha-hydroxylation preincubated for 15 mins by LC-MS/MS analysis in presence of NADPH. The conditions noted are these: in the assay text read “tolbutamide hydroxylation” for “paclitaxel 6alpha-hydroxylation”. In a few lines: as §1
Assay [10] deals with T4, Cytochrome P450 2C19. Put plainly: Inhibition of CYP2C19 in human liver microsomes assessed as (S)-mephenytoin 4'-hydroxylation preincubated for 15 mins by LC-MS/MS analysis. The gist of the method:
as §1

The target in assay [11] is T5, Cytochrome P450 2D6. The assay is described as follows: Inhibition of CYP2D6 in human liver microsomes assessed as bufuralol 1'-hydroxylation preincubated for 15 mins by LC-MS/MS analysis. The gist of the method: (§2)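 Time-dependent format. Pooled human liver microsomes (15 donors) were preincubated 15 min at 37°C with test compound, with and without 1 mM NADPH. The probe substrate was then added at the same concentration as in the direct assay.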

The target of assay [12] is T6, Cytochrome P450 2E1. The assay is described as follows: Inhibition of CYP2E1 in human liver microsomes assessed as chlorzoxazone 6-hydroxylation preincubated for 15 mins by LC-MS/MS analysis in presence of NADPH. The gist of the method: as §2
The target of a further assay is T7, Cytochrome P450 1A2 (Homo sapiens, UniProt P05177).
T7 sequence (P05177 whole entry): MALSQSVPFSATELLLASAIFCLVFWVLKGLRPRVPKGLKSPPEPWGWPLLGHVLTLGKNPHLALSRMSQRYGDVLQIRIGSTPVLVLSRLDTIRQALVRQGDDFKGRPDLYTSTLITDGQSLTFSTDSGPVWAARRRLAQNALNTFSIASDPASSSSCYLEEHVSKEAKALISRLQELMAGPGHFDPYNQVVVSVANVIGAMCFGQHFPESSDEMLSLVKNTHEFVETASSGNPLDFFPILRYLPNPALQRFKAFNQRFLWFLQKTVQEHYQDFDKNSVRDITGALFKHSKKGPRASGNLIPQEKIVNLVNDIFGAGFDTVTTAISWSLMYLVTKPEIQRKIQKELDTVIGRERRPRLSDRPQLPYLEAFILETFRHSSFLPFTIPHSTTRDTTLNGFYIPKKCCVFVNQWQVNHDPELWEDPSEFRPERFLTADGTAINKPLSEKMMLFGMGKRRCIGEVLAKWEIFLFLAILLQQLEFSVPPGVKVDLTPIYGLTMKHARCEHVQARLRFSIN
The assay is described as follows: Inhibition of CYP1A2 in human liver microsomes assessed as phenacetin O-deethylation preincubated for 15 mins by LC-MS/MS analysis in presence of NADPH.

T5 sequence (P10635 whole entry): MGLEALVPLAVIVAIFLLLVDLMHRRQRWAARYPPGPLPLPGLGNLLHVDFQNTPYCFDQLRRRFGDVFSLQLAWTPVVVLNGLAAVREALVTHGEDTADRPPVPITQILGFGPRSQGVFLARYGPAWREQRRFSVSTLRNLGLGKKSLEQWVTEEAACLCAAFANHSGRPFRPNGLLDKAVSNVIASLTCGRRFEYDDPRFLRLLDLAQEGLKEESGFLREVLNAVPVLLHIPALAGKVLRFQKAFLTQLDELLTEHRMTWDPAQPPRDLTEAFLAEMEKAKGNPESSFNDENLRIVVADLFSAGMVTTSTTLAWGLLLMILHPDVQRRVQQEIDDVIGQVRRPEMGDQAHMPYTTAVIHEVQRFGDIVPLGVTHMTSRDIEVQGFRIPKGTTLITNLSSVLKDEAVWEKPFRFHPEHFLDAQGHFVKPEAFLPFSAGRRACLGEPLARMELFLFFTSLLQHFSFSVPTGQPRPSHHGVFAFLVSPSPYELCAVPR
T4 sequence (P33261 whole entry): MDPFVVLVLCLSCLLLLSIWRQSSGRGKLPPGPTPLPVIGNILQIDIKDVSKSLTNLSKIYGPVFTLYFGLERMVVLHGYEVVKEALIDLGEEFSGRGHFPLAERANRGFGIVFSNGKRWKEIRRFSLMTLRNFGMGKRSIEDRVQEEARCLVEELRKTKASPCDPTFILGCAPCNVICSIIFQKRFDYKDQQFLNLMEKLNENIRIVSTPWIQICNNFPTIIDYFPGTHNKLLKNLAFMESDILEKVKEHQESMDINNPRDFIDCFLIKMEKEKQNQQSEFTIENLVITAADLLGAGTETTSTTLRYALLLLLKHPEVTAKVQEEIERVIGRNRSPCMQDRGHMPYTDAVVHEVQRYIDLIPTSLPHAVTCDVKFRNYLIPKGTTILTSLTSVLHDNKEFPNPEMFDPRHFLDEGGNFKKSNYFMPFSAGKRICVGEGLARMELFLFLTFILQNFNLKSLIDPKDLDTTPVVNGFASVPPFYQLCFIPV
T3 sequence (P11712 whole entry): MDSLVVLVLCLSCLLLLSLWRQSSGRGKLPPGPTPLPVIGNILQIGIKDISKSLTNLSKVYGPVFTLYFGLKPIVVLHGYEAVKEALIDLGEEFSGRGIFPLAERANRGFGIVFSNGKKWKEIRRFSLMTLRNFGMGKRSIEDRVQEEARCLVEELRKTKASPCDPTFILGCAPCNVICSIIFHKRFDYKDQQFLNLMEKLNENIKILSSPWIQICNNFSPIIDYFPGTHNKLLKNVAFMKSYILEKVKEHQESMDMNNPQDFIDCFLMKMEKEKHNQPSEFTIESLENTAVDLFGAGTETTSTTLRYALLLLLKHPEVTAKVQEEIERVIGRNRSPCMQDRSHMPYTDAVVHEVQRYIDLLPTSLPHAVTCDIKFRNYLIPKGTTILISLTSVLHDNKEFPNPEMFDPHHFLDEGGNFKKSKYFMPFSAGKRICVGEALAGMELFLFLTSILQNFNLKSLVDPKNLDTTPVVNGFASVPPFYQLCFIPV
T6 sequence (P05181 whole entry): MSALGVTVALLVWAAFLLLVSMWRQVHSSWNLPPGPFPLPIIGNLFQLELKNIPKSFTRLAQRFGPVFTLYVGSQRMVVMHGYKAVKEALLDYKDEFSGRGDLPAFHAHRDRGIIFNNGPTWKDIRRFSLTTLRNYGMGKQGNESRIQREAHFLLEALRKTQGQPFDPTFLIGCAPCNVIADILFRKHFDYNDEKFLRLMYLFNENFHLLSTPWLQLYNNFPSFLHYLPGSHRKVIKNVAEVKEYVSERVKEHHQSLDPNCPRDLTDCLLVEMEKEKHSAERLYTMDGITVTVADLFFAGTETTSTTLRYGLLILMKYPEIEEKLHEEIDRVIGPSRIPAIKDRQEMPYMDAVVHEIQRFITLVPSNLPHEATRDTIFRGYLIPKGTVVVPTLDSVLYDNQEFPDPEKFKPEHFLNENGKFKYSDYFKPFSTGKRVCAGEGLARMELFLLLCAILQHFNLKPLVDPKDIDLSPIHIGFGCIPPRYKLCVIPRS

As for `N#C[C@@H]1C[C@@H]2C[C@@H]2N1C(=O)[C@@H](N)C12CC3CC(CC(O)(C3)C1)C2` [SAXAGLIPTIN ANHYDROUS], the IC50 on Cytochrome P450 2B6 [1], on Cytochrome P450 2C8 [2], at Cytochrome P450 2C9 [3], on Cytochrome P450 2C19 [4], at Cytochrome P450 2D6 [5] and on Cytochrome P450 2E1 [6] was above 50 µM each time. The IC50 on Cytochrome P450 2B6 [7], at Cytochrome P450 2C8 [8], on Cytochrome P450 2C9 [9], on Cytochrome P450 2C19 [10], on Cytochrome P450 2D6 [11] and on Cytochrome P450 2E1 [12] was above 50 µM each time.
Consider `N#C[C@@H]1C[C@@H]2C[C@@H]2N1C(=O)[C@@H](N)C12CC3CC(O)(CC(O)(C3)C1)C2`, for which the IC50 at Cytochrome P450 2B6 [1], on Cytochrome P450 2C8 [2], at Cytochrome P450 2C9 [3], on Cytochrome P450 2C19 [4], at Cytochrome P450 2D6 [5] and at Cytochrome P450 2E1 [6] was above 200 µM throughout. Further, the IC50 on Cytochrome P450 1A2, on Cytochrome P450 2B6 [7], at Cytochrome P450 2C8 [8], at Cytochrome P450 2C9 [9], on Cytochrome P450 2C19 [10] and on Cytochrome P450 2D6 [11] was above 200 µM in each case. Also, at Cytochrome P450 2E1 [12], the IC50 was above 200 µM.

By IC50 is commonly meant the point on the concentration scale where inhibition reaches its midpoint.
